Test results reported in ChEMBL document CHEMBL1123311, “Synthesis and antitumor and antiviral properties of 5-halo- and 5-(trifluoromethyl)-2'-deoxyuridine 3',5'-cyclic monophosphates and neutral triesters” (1986).
Converted amounts (≈) assume the structure as drawn.

Key:
Human alphaherpesvirus 2 [1] = assay: Evaluation of antiviral activity against Herpes simplex virus type 2 (HSV-2) strain Lyons; assay type: functional
How it was run: (§1)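 Virus-induced cytopathogenicity scored in primary rabbit kidney cell cultures. Value is the minimum concentration reducing cytopathogenicity by 50%. Cytotoxicity on uninfected cells was read as the minimal concentration causing a microscopically detectable change in normal cell morphology, tested up to 400 μg/mL.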

Vaccinia virus = assay: Evaluation of antiviral activity against Vaccinia virus; assay type: functional; conditions: Orthopoxvirus vaccinia; how it was run: as §1
Human alphaherpesvirus 1 [2] = assay: Evaluation of antiviral activity against Herpes simplex virus type 1 (HSV-1) strain KOS.; assay type: functional; how it was run: as §1
Human alphaherpesvirus 2 [3] = assay: Evaluation of antiviral activity against Herpes simplex virus type 2 (HSV-2) strain G; assay type: functional; how it was run: as §1
Human alphaherpesvirus 2 [4] = assay: Evaluation of antiviral activity against Herpes simplex virus type 2 (HSV-2) strain 196.; assay type: functional; how it was run: as §1
[5] = tested on: Vesicular stomatitis virus; assay: Evaluation of antiviral activity against Vesicular stomatitis virus.; assay type: functional; how it was run: as §1
Human alphaherpesvirus 1 [6] = assay: Evaluation of antiviral activity against Herpes simplex virus type 1 (HSV-1) strain McIntyre; assay type: functional; how it was run: as §1
Human alphaherpesvirus 1 [7] = assay: Evaluation of antiviral activity against Herpes simplex virus type 1 (HSV-1) strain F; assay type: functional; how it was run: as §1
L1210 [8] = assay: Evaluation of cytostatic activity by using antitumor assays against murine leukemia L1210 cells; assay type: functional; conditions: Mus musculus, read-out: ID50 (the source's name)
Homo sapiens = species on record: Homo sapiens; assay: Evaluation for antitumor activity against human lymphoblast Raji cells; assay type: functional; conditions: for IC50: Homo sapiens, Raji, read-out: ID50 (the source's name)
[9] = target: Thymidylate synthase (Mus musculus) (UniProt P07607)
L1210 [10] = assay: Evaluation of antitumor activity against mutant murine leukemia L1210 cells; assay type: functional; conditions: Mus musculus, read-out: ID50 (the source's name)
How it was run: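 Proliferation of mutant murine leukemia L1210/BdUrd cells, selected from parental L1210/0 for growth in 260 μg/mL 5-bromo-2'-deoxyuridine. Value is the dose inhibiting proliferation by 50%.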

Raji = assay: Evaluation of antitumor activity against thymidine kinase deficient Raji cell line; assay type: functional; conditions: Homo sapiens, read-out: ID50 (the source's name)
[11] = target: Thymidylate synthase (Mus musculus) (UniProt P07607); assay: Compound was evaluated for the inhibition of L1210 thymidylate synthetase (L1210 dTMP)
How it was run: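 Enzyme source was a partially purified extract of murine leukemia L1210 cells. The dTMP synthetase assay followed an earlier published method, and no reaction conditions are given here.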

[12] = target: Thymidylate synthase (Mus musculus) (UniProt P07607); assay: Compound was evaluated for the inhibition of L1210 Thymidylate synthase
How it was run: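 Thymidylate (dTMP) synthetase inhibition measured with a partially purified extract of L1210 cells as the enzyme source.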

Sequence of Thymidylate synthase (Mus musculus) (P07607 whole entry, looked up): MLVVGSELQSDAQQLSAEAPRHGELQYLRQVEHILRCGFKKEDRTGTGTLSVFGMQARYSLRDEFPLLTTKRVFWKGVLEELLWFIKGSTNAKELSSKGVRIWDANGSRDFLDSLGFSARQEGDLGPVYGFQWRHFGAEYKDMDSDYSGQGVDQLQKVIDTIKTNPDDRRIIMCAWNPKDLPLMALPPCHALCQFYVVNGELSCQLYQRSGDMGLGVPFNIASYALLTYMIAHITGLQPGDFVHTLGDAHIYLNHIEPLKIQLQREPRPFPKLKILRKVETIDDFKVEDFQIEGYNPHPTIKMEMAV

Compound | MIC50 (Human alphaherpesvirus 2 [1]) | MIC50 (Vaccinia virus) | MIC50 (Human alphaherpesvirus 1 [2]) | MIC50 (Human alphaherpesvirus 2 [3]) | MIC50 (Human alphaherpesvirus 2 [4]) | MIC50 [5] | MIC50 (Human alphaherpesvirus 1 [6]) | MIC50 (Human alphaherpesvirus 1 [7]) | IC50 (L1210 [8]) | IC50 (Homo sapiens) | Ki/Km [9] | IC50 (L1210 [10]) | IC50 (Raji) | Ki/Km [11] | Ki/Km [12] | ID50 (Homo sapiens)
O=c1[nH]c(=O)n([C@H]2C[C@H](O)[C@@H](CO)O2)cc1/C=C/Br [BRIVUDINE] | 7 µg/mL (≈ 21 µM) | 4 µg/mL (≈ 12 µM) | 0.02 µg/mL (≈ 0.06 µM) | 4 µg/mL (≈ 12 µM) | 70 µg/mL (≈ 210 µM) | > 400 µg/mL | 0.07 µg/mL (≈ 0.21 µM) | 0.02 µg/mL (≈ 0.06 µM) | – | – | – | – | – | – | – | –
O=c1[nH]c(=O)n([C@H]2C[C@H](O)[C@@H](COP(=O)(O)O)O2)cc1I | 0.2 µg/mL (≈ 0.461 µM) | 0.2 µg/mL (≈ 0.461 µM) | 0.2 µg/mL (≈ 0.461 µM) | 0.4 µg/mL (≈ 0.921 µM) | 0.7 µg/mL (≈ 1.61 µM) | > 400 µg/mL | 0.2 µg/mL (≈ 0.461 µM) | 0.4 µg/mL (≈ 0.921 µM) | 31 µg/mL (≈ 71.4 µM) | 6.8 µg/mL (≈ 15.7 µM) | 3.54 | > 500 µg/mL | > 500 µg/mL | – | – | –
N.O=c1[nH]c(=O)n([C@H]2C[C@@H]3O[PH](O)(O)OC[C@H]3O2)cc1F | ≥ 200 µg/mL | 1.5 µg/mL | > 400 µg/mL | ≥ 300 µg/mL | ≥ 400 µg/mL | > 400 µg/mL | > 400 µg/mL | > 400 µg/mL | 0.06 µg/mL | 0.164 µg/mL | – | 7.4 µg/mL | 19 µg/mL | 38 | – | –
O=c1[nH]c(=O)n([C@H]2C[C@H](O)[C@@H](COP(=O)(O)O)O2)cc1/C=C/Br | 100 µg/mL (≈ 242 µM) | 7 µg/mL (≈ 16.9 µM) | 0.02 µg/mL (≈ 0.0484 µM) | 20 µg/mL (≈ 48.4 µM) | > 400 µg/mL | > 400 µg/mL | 0.02 µg/mL (≈ 0.0484 µM) | 0.02 µg/mL (≈ 0.0484 µM) | – | – | – | – | – | – | – | –
O=c1[nH]c(=O)n([C@H]2C[C@H](O)[C@@H](COP(=O)(O)O)O2)cc1Br | 0.07 µg/mL (≈ 0.181 µM) | 0.07 µg/mL (≈ 0.181 µM) | 0.2 µg/mL (≈ 0.517 µM) | 0.2 µg/mL (≈ 0.517 µM) | 0.2 µg/mL (≈ 0.517 µM) | > 400 µg/mL | 0.2 µg/mL (≈ 0.517 µM) | 0.2 µg/mL (≈ 0.517 µM) | 34.6 µg/mL (≈ 89.4 µM) | 26 µg/mL (≈ 67.2 µM) | – | 457 µg/mL (≈ 1180 µM) | > 1000 µg/mL | – | 2.16 | –
O=c1[nH]c(=O)n([C@H]2C[C@H](O)[C@@H](COP(=O)(O)O)O2)cc1F [5-FLUORODEOXYURIDYLATE] | 20 µg/mL (≈ 61.3 µM) | 0.2 µg/mL (≈ 0.613 µM) | 10 µg/mL (≈ 30.7 µM) | 7 µg/mL (≈ 21.5 µM) | 100 µg/mL (≈ 307 µM) | > 200 µg/mL | 10 µg/mL (≈ 30.7 µM) | 10 µg/mL (≈ 30.7 µM) | 0.003 µg/mL (≈ 0.0092 µM) | 0.013 µg/mL (≈ 0.0399 µM) | – | 3 µg/mL (≈ 9.2 µM) | 2.41 µg/mL (≈ 7.39 µM) | – | 0.018 | –
O=c1[nH]c(=O)n([C@H]2C[C@H](O)[C@@H](CO)O2)cc1I [IDOXURIDINE] | 0.1 µg/mL (≈ 0.282 µM) | 0.2 µg/mL (≈ 0.565 µM) | 0.2 µg/mL (≈ 0.565 µM) | 0.2 µg/mL (≈ 0.565 µM) | 0.4 µg/mL (≈ 1.13 µM) | > 400 µg/mL | 0.2 µg/mL (≈ 0.565 µM) | 0.2 µg/mL (≈ 0.565 µM) | 16 µg/mL (≈ 45.2 µM) | 8 µg/mL (≈ 22.6 µM) | – | > 500 µg/mL | > 500 µg/mL | – | – | –
O=c1[nH]c(=O)n([C@H]2C[C@@H]3OP(=O)(OCc4ccccc4)OC[C@H]3O2)cc1I (stereo not given in full) | 7 µg/mL (≈ 13.8 µM) | 2 µg/mL (≈ 3.95 µM) | 20 µg/mL (≈ 39.5 µM) | 20 µg/mL (≈ 39.5 µM) | 70 µg/mL (≈ 138 µM) | > 200 µg/mL | 20 µg/mL (≈ 39.5 µM) | 7 µg/mL (≈ 13.8 µM) | > 100 µg/mL | > 100 µg/mL | – | > 100 µg/mL | > 100 µg/mL | – | – | 69 µg/mL (≈ 136 µM)
O=c1[nH]c(=O)n([C@H]2C[C@H](O)[C@@H](CO)O2)cc1Br [BROXURIDINE] | 0.07 µg/mL (≈ 0.228 µM) | 0.07 µg/mL (≈ 0.228 µM) | 0.2 µg/mL (≈ 0.651 µM) | 0.2 µg/mL (≈ 0.651 µM) | 0.2 µg/mL (≈ 0.651 µM) | > 400 µg/mL | 0.2 µg/mL (≈ 0.651 µM) | 0.2 µg/mL (≈ 0.651 µM) | 33.8 µg/mL (≈ 110 µM) | 17.5 µg/mL (≈ 57 µM) | – | > 1000 µg/mL | > 1000 µg/mL | – | – | –
